Laboratory results from ChEMBL document CHEMBL3351247 (J Med Chem, 2014).

Molecular target: Kappa-type opioid receptor (Homo sapiens, UniProt P41145)
Test: Agonist activity at human KOR expressed in CHO cells assessed as inhibition of forskolin-induced cAMP accumulation after 30 mins by luminescence assay
Type: functional, cell-based
Outline: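 CHO cells stably expressing KOR or MOR, plated at 10 000 cells/well and incubated overnight at 37 °C. Compounds given as 10-point serial dilutions (1% DMSO final) with 20 μM forskolin final in HBSS/10 mM HEPES. Incubation 30 min at 37 °C, then detection reagents overnight at room temperature. HitHunter cAMP luminescence read-out; data normalized to vehicle and forskolin-only controls, nonlinear regression.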

Kappa-type opioid receptor, sequence (P41145 whole entry): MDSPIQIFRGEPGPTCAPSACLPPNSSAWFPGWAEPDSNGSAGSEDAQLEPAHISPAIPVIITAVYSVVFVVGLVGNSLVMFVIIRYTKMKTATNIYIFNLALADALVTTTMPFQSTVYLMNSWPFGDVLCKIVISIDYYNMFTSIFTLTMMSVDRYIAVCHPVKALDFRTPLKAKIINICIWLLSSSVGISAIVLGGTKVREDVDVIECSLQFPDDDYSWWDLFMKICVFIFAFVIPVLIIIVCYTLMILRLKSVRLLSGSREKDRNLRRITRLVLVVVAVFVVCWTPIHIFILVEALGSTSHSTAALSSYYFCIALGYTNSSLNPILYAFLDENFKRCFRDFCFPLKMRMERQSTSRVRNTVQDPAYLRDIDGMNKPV

Structure (SMILES): COC(=O)[C@@H]1C[C@H](OC(C)=O)C(=O)[C@H]2[C@@]1(C)CC[C@H]1C(=O)O[C@H](c3ccoc3-c3ccsc3)C[C@]21C
- EC50: 4.3 nM
- Emax: 100%

Structure (SMILES): COC(=O)[C@@H]1C[C@H](OC(C)=O)C(=O)[C@H]2[C@@]1(C)CC[C@H]1C(=O)O[C@H](c3ccoc3C#Cc3ccccc3)C[C@]21C
- EC50: 100 nM
- Emax: 100%

Structure (SMILES): COC(=O)[C@@H]1C[C@H](OC(C)=O)C(=O)[C@H]2[C@@]1(C)CC[C@H]1C(=O)O[C@H](c3ccoc3-c3ccccc3OC)C[C@]21C
- EC50: 10 nM
- Emax: 100%

Structure (SMILES): COC(=O)[C@@H]1C[C@H](OC(C)=O)C(=O)[C@H]2[C@@]1(C)CC[C@H]1C(=O)O[C@H](c3ccoc3-c3ccccc3F)C[C@]21C
- EC50: 1.2 nM
- Emax: 100%

Structure (SMILES): COC(=O)[C@@H]1C[C@H](OC(C)=O)C(=O)[C@H]2[C@@]1(C)CC[C@H]1C(=O)O[C@H](c3ccoc3-c3ccc(N)cc3)C[C@]21C
- EC50: 620 nM
- Emax: 65%

Structure (SMILES): COC(=O)[C@@H]1C[C@H](OC(C)=O)C(=O)[C@H]2[C@@]1(C)CC[C@H]1C(=O)O[C@H](c3ccoc3-c3cccc(C)c3)C[C@]21C
- EC50: 3.4 nM
- Emax: 100%

Structure (SMILES): COC(=O)[C@@H]1C[C@H](OC(C)=O)C(=O)[C@H]2[C@@]1(C)CC[C@H]1C(=O)O[C@H](c3ccoc3-c3ccccc3C)C[C@]21C
- EC50: 5.4 nM
- Emax: 100%

Structure (SMILES): COC(=O)[C@@H]1C[C@H](OC(C)=O)C(=O)[C@H]2[C@@]1(C)CC[C@H]1C(=O)O[C@H](c3ccoc3-c3ccc(F)cc3)C[C@]21C
- EC50: 54 nM
- Emax: 100%

Structure (SMILES): C=Cc1occc1[C@@H]1C[C@]2(C)[C@H]3C(=O)[C@@H](OC(C)=O)C[C@@H](C(=O)OC)[C@]3(C)CC[C@H]2C(=O)O1
- EC50: 0.96 nM
- Emax: 100%

Structure (SMILES): COC(=O)[C@@H]1C[C@H](OC(C)=O)C(=O)[C@H]2[C@@]1(C)CC[C@H]1C(=O)O[C@H](c3ccoc3-c3ccoc3)C[C@]21C
- EC50: 6.5 nM
- Emax: 100%

Structure (SMILES): COC(=O)[C@@H]1C[C@H](OC(C)=O)C(=O)[C@H]2[C@@]1(C)CC[C@H]1C(=O)O[C@H](c3ccoc3CCc3ccccc3)C[C@]21C
- EC50: 38 nM
- Emax: 100%

Structure (SMILES): COC(=O)[C@@H]1C[C@H](OC(C)=O)C(=O)[C@H]2[C@@]1(C)CC[C@H]1C(=O)O[C@H](c3ccoc3-c3cccc(F)c3)C[C@]21C
- EC50: 12 nM
- Emax: 100%

Structure (SMILES): COC(=O)[C@@H]1C[C@H](OC(C)=O)C(=O)[C@H]2[C@@]1(C)CC[C@H]1C(=O)O[C@H](c3ccoc3C#Cc3ccccc3OC)C[C@]21C
- EC50: 6100 nM
- Emax: 100%

Structure (SMILES): COC(=O)[C@@H]1C[C@H](OC(C)=O)C(=O)[C@H]2[C@@]1(C)CC[C@H]1C(=O)O[C@H](c3ccoc3/C=C/c3ccccc3)C[C@]21C
- EC50: 20 nM
- Emax: 100%

Structure (SMILES): COC(=O)[C@@H]1C[C@H](OC(C)=O)C(=O)[C@H]2[C@@]1(C)CC[C@H]1C(=O)O[C@H](c3ccoc3-c3ccc(C)cc3)C[C@]21C
- EC50: 2.3 nM
- Emax: 100%

Structure (SMILES): COC(=O)[C@@H]1C[C@H](OC(C)=O)C(=O)[C@H]2[C@@]1(C)CC[C@H]1C(=O)O[C@H](c3cc(Br)oc3Br)C[C@]21C
- EC50: 240 nM
- Emax: 100%

Structure (SMILES): COC(=O)[C@@H]1C[C@H](OC(C)=O)C(=O)[C@H]2[C@@]1(C)CC[C@H]1C(=O)O[C@H](c3ccoc3-c3cccc(N)c3)C[C@]21C
- EC50: 630 nM
- Emax: 100%

Structure (SMILES): COC(=O)[C@@H]1C[C@H](OC(C)=O)C(=O)[C@H]2[C@@]1(C)CC[C@H]1C(=O)O[C@H](c3ccoc3C(F)(F)F)C[C@]21C
- EC50: 31 nM
- Emax: 100%

Structure (SMILES): CCCC#Cc1occc1[C@@H]1C[C@]2(C)[C@H]3C(=O)[C@@H](OC(C)=O)C[C@@H](C(=O)OC)[C@]3(C)CC[C@H]2C(=O)O1
- EC50: 9250 nM
- Emax: 100%

Structure (SMILES): COC(=O)[C@@H]1C[C@H](OC(C)=O)C(=O)[C@H]2[C@@]1(C)CC[C@H]1C(=O)O[C@H](c3ccoc3-c3ccc([N+](=O)[O-])cc3)C[C@]21C
- EC50: 170 nM
- Emax: 100%

Structure (SMILES): COC(=O)[C@@H]1C[C@H](OC(C)=O)C(=O)[C@H]2[C@@]1(C)CC[C@H]1C(=O)O[C@H](c3ccoc3C#Cc3ccccc3C(F)(F)F)C[C@]21C
- EC50: 430 nM
- Emax: 100%

Structure (SMILES): COC(=O)[C@@H]1C[C@H](OC(C)=O)C(=O)[C@H]2[C@@]1(C)CC[C@H]1C(=O)O[C@H](c3ccoc3-c3ccccc3[N+](=O)[O-])C[C@]21C
- EC50: 360 nM
- Emax: 100%

Structure (SMILES): COC(=O)[C@@H]1C[C@H](OC(C)=O)C(=O)[C@H]2[C@@]1(C)CC[C@H]1C(=O)O[C@H](c3ccoc3-c3ccccc3)C[C@]21C
- EC50: 1.3 nM
- Emax: 100%

Structure (SMILES): COC(=O)[C@@H]1C[C@H](OC(C)=O)C(=O)[C@H]2[C@@]1(C)CC[C@H]1C(=O)O[C@H](c3ccoc3C=O)C[C@]21C
- EC50: 7.3 nM
- Emax: 100%

Structure (SMILES): COC(=O)[C@@H]1C[C@H](OC(C)=O)C(=O)[C@H]2[C@@]1(C)CC[C@H]1C(=O)O[C@H](c3cc(C)oc3C)C[C@]21C
- EC50: 250 nM
- Emax: 100%

Structure (SMILES): COC(=O)[C@@H]1C[C@H](OC(C)=O)C(=O)[C@H]2[C@@]1(C)CC[C@H]1C(=O)O[C@H](c3ccoc3C#CCCCO)C[C@]21C
- EC50: 890 nM
- Emax: 100%

Structure (SMILES): COC(=O)[C@@H]1C[C@H](OC(C)=O)C(=O)[C@H]2[C@@]1(C)CC[C@H]1C(=O)O[C@H](c3ccoc3-c3ccc4ccccc4c3)C[C@]21C
- EC50: 25 nM
- Emax: 100%

Structure (SMILES): COC(=O)[C@@H]1C[C@H](OC(C)=O)C(=O)[C@H]2[C@@]1(C)CC[C@H]1C(=O)O[C@H](c3ccoc3-c3ccc(OC)cc3)C[C@]21C
- EC50: 16 nM
- Emax: 100%

Structure (SMILES): COC(=O)[C@@H]1C[C@H](OC(C)=O)C(=O)[C@H]2[C@@]1(C)CC[C@H]1C(=O)O[C@H](c3ccoc3C3CC3)C[C@]21C
- EC50: 1 nM
- Emax: 100%

Structure (SMILES): COC(=O)[C@@H]1C[C@H](OC(C)=O)C(=O)[C@H]2[C@@]1(C)CC[C@H]1C(=O)O[C@H](c3ccoc3CO)C[C@]21C
- EC50: 3.3 nM
- Emax: 100%

Structure (SMILES): CCc1occc1[C@@H]1C[C@]2(C)[C@H]3C(=O)[C@@H](OC(C)=O)C[C@@H](C(=O)OC)[C@]3(C)CC[C@H]2C(=O)O1
- EC50: 2.9 nM
- Emax: 100%

Structure (SMILES): COC(=O)[C@@H]1C[C@H](OC(C)=O)C(=O)[C@H]2[C@@]1(C)CC[C@H]1C(=O)O[C@H](c3ccoc3-c3cccc([N+](=O)[O-])c3)C[C@]21C
- EC50: 450 nM
- Emax: 100%

Structure (SMILES): COC(=O)[C@@H]1C[C@H](OC(C)=O)C(=O)[C@H]2[C@@]1(C)CC[C@H]1C(=O)O[C@H](c3ccoc3-c3ccccc3C(F)(F)F)C[C@]21C
- EC50: 8.4 nM
- Emax: 100%

Structure (SMILES): COC(=O)[C@@H]1C[C@H](OC(C)=O)C(=O)[C@H]2[C@@]1(C)CC[C@H]1C(=O)O[C@H](c3ccoc3C#N)C[C@]21C
- EC50: 9.4 nM
- Emax: 100%

Structure (SMILES): COC(=O)[C@@H]1C[C@H](OC(C)=O)C(=O)[C@H]2[C@@]1(C)CC[C@H]1C(=O)O[C@H](c3ccoc3-c3ccc(C(F)(F)F)cc3)C[C@]21C
- EC50: 1020 nM
- Emax: 100%

Structure (SMILES): COC(=O)[C@@H]1C[C@H](OC(C)=O)C(=O)[C@H]2[C@@]1(C)CC[C@H]1C(=O)O[C@H](c3ccoc3-c3cccc4ccccc34)C[C@]21C
- EC50: 37 nM
- Emax: 100%

Structure (SMILES): COC(=O)[C@@H]1C[C@H](OC(C)=O)C(=O)[C@H]2[C@@]1(C)CC[C@H]1C(=O)O[C@H](c3ccoc3-c3cccc(OC)c3)C[C@]21C
- EC50: 8.6 nM
- Emax: 100%

Structure (SMILES): COC(=O)[C@@H]1C[C@H](OC(C)=O)C(=O)[C@H]2[C@@]1(C)CC[C@H]1C(=O)O[C@H](c3coc(C(F)(F)F)c3)C[C@]21C
- EC50: 3.1 nM
- Emax: 100%

Structure (SMILES): CC#Cc1occc1[C@@H]1C[C@]2(C)[C@H]3C(=O)[C@@H](OC(C)=O)C[C@@H](C(=O)OC)[C@]3(C)CC[C@H]2C(=O)O1
- EC50: 26 nM
- Emax: 100%

Structure (SMILES): COC(=O)[C@@H]1C[C@H](OC(C)=O)C(=O)[C@H]2[C@@]1(C)CC[C@H]1C(=O)O[C@H](c3ccoc3-c3cccc(C(F)(F)F)c3)C[C@]21C
- EC50: 27 nM
- Emax: 100%

Structure (SMILES): COC(=O)[C@@H]1C[C@H](OC(C)=O)C(=O)[C@H]2[C@@]1(C)CC[C@H]1C(=O)O[C@H](c3ccoc3-c3ccccc3N)C[C@]21C
- EC50: 430 nM
- Emax: 100%

Structure (SMILES): COC(=O)[C@@H]1C[C@H](OC(C)=O)C(=O)[C@H]2[C@@]1(C)CC[C@H]1C(=O)O[C@H](c3ccoc3-c3ccco3)C[C@]21C
- EC50: 6.7 nM
- Emax: 100%
